A short description of data set [1]: Inhibition of HCV NS3 protease in absence of human serum. Further details: species or system Hepacivirus hominis. The essentials: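 Continuous enzymatic assay using NS4A-tethered single-chain HCV NS3 serine protease, without human serum. Ki* is the equilibrium constant, which includes the reversible covalent ketone–serine bond. Compounds were tested as P1 diastereomer mixtures (2:1 to 1:2) that equilibrate rapidly under assay conditions.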

Another data set deals with Hepatitis C virus. Briefly: Antiviral activity against HCV assessed as inhibition of virus replication by cell based assay in absence of human serum. In kind it is functional, Hepacivirus hominis. The essentials: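 Replicon-based cellular assay run without human serum. EC90 is the concentration that inhibits replicon replication by 90%. Compounds were tested as rapidly equilibrating P1 diastereomer mixtures.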

The nature of data set [2]: Selectivity for HCV NS3 protease over human neutrophil elastase. The essentials:
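Compounds were also assayed against human neutrophil elastase. Selectivity is expressed as the HNE/HCV ratio of the two enzyme potencies.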

Data set [3] is described as follows: AUC in rat at 10 mg/kg, po administered with 20% HPBCD. In kind it is ADME, organism-based. Also noted: dose 10 mg/kg, route oral. Conditions: plasma.
Data set [4] in a line: AUC in monkey at 3 mg/kg, po administered with 0.4% hydroxypropyl methylcellulose. In kind it is ADME, organism-based, Macaca mulatta. Also noted: dose 3 mg/kg, route oral. Conditions: rhesus monkey, in vivo.
A short description of data set [5]: AUC in dog at 3 mg/kg, po administered with 0.4% hydroxypropyl methylcellulose. Format: ADME, organism-based, Canis lupus familiaris. Also noted: dose 3 mg/kg, route oral. Particulars: in vivo.
Data set [6] in a line: AUC in rat at 3 mg/kg, iv administered with 0.4% hydroxypropyl methylcellulose. Format: ADME, organism-based. Further details: dose 3 mg/kg, route intravenous. Particulars: in vivo.
The nature of data set [7]: AUC in monkey at 1 mg/kg, iv administered with 0.4% hydroxypropyl methylcellulose. Conditions: rhesus monkey, in vivo. Format: ADME, organism-based, Macaca mulatta. Also noted: dose 1 mg/kg, route intravenous.
Data set [8] is described as follows: AUC in dog at 2 mg/kg, iv administered with 0.4% hydroxypropyl methylcellulose. Conditions: in vivo. Further details: dose 2 mg/kg, route intravenous. Format: ADME, organism-based, Canis lupus familiaris.
Data set [9] in a line: Half life in rat at 3 mg/kg, iv administered with 0.4% hydroxypropyl methylcellulose. Format: ADME, organism-based. Also noted: dose 3 mg/kg, route intravenous. Conditions: in vivo.
Data set [10] in a line: Half life in monkey at 1 mg/kg, iv administered with 0.4% hydroxypropyl methylcellulose. Format: ADME, organism-based, Macaca mulatta. Further details: dose 1 mg/kg, route intravenous. Conditions: rhesus monkey, in vivo.
The nature of data set [11]: Half life in dog at 2 mg/kg, iv administered with 0.4% hydroxypropyl methylcellulose. In kind it is ADME, organism-based, Canis lupus familiaris. Further details: dose 2 mg/kg, route intravenous. Conditions: in vivo.
Data set [12] in a line: Bioavailability in rat at 10 mg/kg, po administered with 0.4% hydroxypropyl methylcellulose. Conditions: in vivo. Format: ADME, organism-based.
Data set [13] can be described thus: Bioavailability in monkey at 3 mg/kg, po administered with 0.4% hydroxypropyl methylcellulose. In kind it is ADME, organism-based, Macaca mulatta. Conditions: rhesus monkey, in vivo.
Data set [14] in a line: Bioavailability in dog at 3 mg/kg, po administered with 0.4% hydroxypropyl methylcellulose. In kind it is ADME, organism-based, Canis lupus familiaris. Conditions: in vivo.
Data set [15] can be described thus: Drug level in rat liver after 6 hrs. Format: ADME, tissue-based. Particulars: read-out: Drug uptake. The essentials:
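In rat, compound level in liver was measured 6 h after dosing in 0.4% MC and reported as ng/g tissue.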

Data set [16] can be described thus: AUC in rat at 10 mg/kg, po administered with 0.4% hydroxypropyl methyl cellulose. Further details: dose 10 mg/kg, route oral. Conditions: in vivo. In kind it is ADME, organism-based.

As to `C=CCNC(=O)C(=O)C(CC1CC1)NC(=O)[C@@H]1[C@@H]2[C@H](CN1C(=O)[C@@H](NC(=O)NC(CN1C(=O)CC(C)(C)CC1=O)C(C)(C)C)C(C)(C)C)C2(C)C` (single isomer, unassigned), the Ki – broadly, the equilibrium dissociation constant of an inhibitor or competing ligand from its target – in data set [1] was 4 nM. For the same compound, the EC90 (commonly the point of the concentration-response curve where the effect stands at 90%) with Hepatitis C virus was 30 nM. Besides, the Ratio in data set [2] is 7100. In addition, the AUC (as a rule, the area under the concentration-time curve, a measure of exposure) was 1.2 µM·h in [3]; 0.1 µM·h in data set [4]; 1.2 µM·h in [5]; 1.6 µM·h in data set [6]; 0.7 µM·h in data set [7]; 2.2 µM·h in data set [8]. The AUC in data set [16] was found to be 0.9 µM·h. Moreover, the results for the half-life in [9], in data set [10] and in data set [11] were 7.4 h, 2.3 h and 2.7 h, respectively. Moreover, the bioavailability (usually dose-corrected exposure relative to a reference, in per cent) in [12] turned out to be 22%; in data set [13], 4%; in data set [14] it was 35%. The concentration at 6 h in data set [15] came out at 1800 ng/g.
`C=CCNC(=O)C(=O)C(CCCC)NC(=O)[C@@H]1[C@@H]2[C@H](CN1C(=O)[C@@H](NC(=O)NC(CN1C(=O)CC(C)(C)CC1=O)C(C)(C)C)C1CCCCC1)C2(C)C` (single isomer, unassigned) gave a Ki in [1] of 2 nM. Besides, the EC90 in the data set on Hepatitis C virus is 45 nM. Further, the Ratio in [2] came out at 2400. This compound also registered an AUC in [3] of 0.45 µM·h.
Turning to `C=CCNC(=O)C(=O)C(CCC1CC1)NC(=O)[C@@H]1[C@@H]2[C@H](CN1C(=O)[C@@H](NC(=O)NC(CN1C(=O)CC(C)(C)CC1=O)C(C)(C)C)C(C)(C)C)C2(C)C` (single isomer, unassigned), the Ki in data set [1] worked out at 7 nM. Further, the EC90 in the data set with Hepatitis C virus was determined as 30 nM. For the same compound, in data set [2], the Ratio was 11000. Also, the AUC in data set [3] is 0.5 µM·h.
As to `CC(C)(C)NC(=O)N[C@H](C(=O)N1C[C@H]2[C@@H]([C@H]1C(=O)NC(CC1CCC1)C(=O)C(N)=O)C2(C)C)C(C)(C)C` (stereo partly drawn) [BOCEPREVIR], the affinity in data set [1] corresponds to a Ki of 14 nM. Further, the EC90 in the data set with Hepatitis C virus came to 350 nM. This compound also yielded a bioavailability in [13] of 4%.
